Measured values taken from ChEMBL document CHEMBL1122823, “Synthesis and receptor-binding affinity of fluorotamoxifen, a possible estrogen-receptor imaging agent” (J Med Chem, 1985).
Several values for one entry are separate records, joined by “and”; a condition that tells them apart may be missing. Identical values can stand only once.

Legend:
[1] = target: T1, Estrogen receptor (Rattus norvegicus) (UniProt P06211+Q62986); assay: Uterotrophic effect in rats uterine at 500 ug/day dose in the presence of 0.2 ug estradiol; type: functional, tissue-based; settings: Uterus
[2] = target: T1, Estrogen receptor (Rattus norvegicus); assay: Uterotrophic effect in rats uterine at 500 ug/day dose in the presence of 0.08 ug estradiol; type: functional, tissue-based; settings: Uterus
[3] = target: T1, Estrogen receptor (Rattus norvegicus); assay: Uterotrophic effect in rats uterine at 100 ug/day dose in the presence of 0.20 ug estradiol; type: functional, tissue-based; settings: Uterus
[4] = target: T1, Estrogen receptor (Rattus norvegicus); assay: Uterotrophic effect in rats uterine at 500 ug/day dose; type: functional, tissue-based; settings: Uterus
[5] = target: T1, Estrogen receptor (Rattus norvegicus); assay: Uterotrophic effect in rats uterine at 100 ug/day dose in the presence of 0.05 ug hexestrol; type: functional, tissue-based; settings: Uterus
[6] = target: T1, Estrogen receptor (Rattus norvegicus); assay: Uterotrophic effect in rats uterine at 500 ug/day dose in the presence of 10 ug estradiol; type: functional, tissue-based; settings: Uterus
[7] = target: T1, Estrogen receptor (Rattus norvegicus); assay: Uterotrophic effect in rats uterine at 100 ug/day dose; type: functional, tissue-based; settings: Uterus
[8] = target: T1, Estrogen receptor (Rattus norvegicus); settings: Uterus
[9] = target: T1, Estrogen receptor (Rattus norvegicus); assay: Uterotrophic effect in rats uterine at 1 ug/day dose in the presence of 0.08 ug estradiol; type: functional, tissue-based; settings: Uterus
[10] = target: T1, Estrogen receptor (Rattus norvegicus); assay: Uterotrophic effect in rats uterine at 100 ug/day dose in the presence of 10 ug estradiol; type: functional, tissue-based; settings: Uterus
[11] = target: T1, Estrogen receptor (Rattus norvegicus); assay: Percent uterotrophic effect at 500 ug/day dose compared to estradiol; type: functional
[12] = target: T1, Estrogen receptor (Rattus norvegicus)
[13] = target: T1, Estrogen receptor (Rattus norvegicus); assay: Uterotrophic effect in rats uterine at 10 ug/day dose in the presence of 0.08 ug estradiol; type: functional, tissue-based; settings: Uterus
[14] = target: T1, Estrogen receptor (Rattus norvegicus); settings: Uterus; remark: listed apart in the source
[15] = target: T1, Estrogen receptor (Rattus norvegicus); assay: Uterotrophic effect in rats uterine at 500 ug/day dose in the presence of 0.10 ug estradiol; type: functional, tissue-based; settings: Uterus
[16] = target: T1, Estrogen receptor (Rattus norvegicus); assay: Percent uterotrophic effect at 10 ug/day dose compared to estradiol; type: functional
[17] = target: T1, Estrogen receptor (Rattus norvegicus); assay: Uterotrophic effect in rats at 10 ug/day dose; type: functional, tissue-based; settings: Uterus
[18] = Dissociation constant was evaluated.; type: functional
Outline: (§1)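 Rat uterine cytosol from 19-day-old immature Sabra rats, homogenized at 0 °C in TEG buffer (pH 7.4, 10% glycerol, 0.01 M DTT) and spun to 105000g, diluted to 2 uteri/mL. […] Free ligand removed with 2.5% dextran-coated charcoal. Nonspecific binding taken with 10000-fold excess. KA = KL·A50/([L*]+KL), with free [L*] 10 nM.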

[19] = Dissociation constant was evaluated; type: physicochemical; outline: as §1
[20] = target: T1, Estrogen receptor (Rattus norvegicus); assay: Percent uterotrophic effect at 50 ug/day dose compared to estradiol; type: functional
[21] = target: T1, Estrogen receptor (Rattus norvegicus); assay: Uterotrophic effect in rats uterine at 50 ug/day dose; type: functional, tissue-based; settings: Uterus
[22] = target: T1, Estrogen receptor (Rattus norvegicus); assay: Uterotrophic effect in rats uterine at 1000 ug/day dose; type: functional, tissue-based; settings: Uterus
[23] = target: T1, Estrogen receptor (Rattus norvegicus); assay: Percent uterotrophic effect at 100 ug/day dose compared to estradiol; type: functional
[24] = target: T1, Estrogen receptor (Rattus norvegicus); assay: Uterotrophic effect in rats uterine at 10 ug/day dose; type: functional, tissue-based; settings: Uterus
[25] = target: T1, Estrogen receptor (Rattus norvegicus); assay: Uterotrophic effect in rats uterine at 10 ug/day dose in the presence of 0.16 ug estradiol; type: functional, tissue-based; settings: Uterus
[26] = target: T1, Estrogen receptor (Rattus norvegicus); assay: Uterotrophic effect in rats uterine at 1000 ug/day dose in the presence of 0.16 ug estradiol; type: functional, tissue-based; settings: Uterus
[27] = target: T1, Estrogen receptor (Rattus norvegicus); assay: Uterotrophic effect in rats uterine at 100 ug/day dose in the presence of 0.1 ug estradiol; type: functional, tissue-based; settings: Uterus
[28] = target: T1, Estrogen receptor (Rattus norvegicus); assay: Uterotrophic effect in rats uterine at 100 ug/day dose in the presence of 0.5 ug hexestrol; type: functional, tissue-based; settings: Uterus
[29] = target: T1, Estrogen receptor (Rattus norvegicus); settings: Uterus; remark: listed apart in the source
[30] = target: T1, Estrogen receptor (Rattus norvegicus); assay: Percent uterotrophic effect at 0.1 ug/day dose compared to estradiol; type: functional
[31] = target: T1, Estrogen receptor (Rattus norvegicus); assay: Uterotrophic effect in rats uterine at 0.3 ug/day dose; type: functional, tissue-based; settings: Uterus
[32] = target: T1, Estrogen receptor (Rattus norvegicus); assay: Uterotrophic effect in rats at 0.1 ug/day dose; type: functional, tissue-based; settings: Uterus
[33] = target: T1, Estrogen receptor (Rattus norvegicus); assay: Uterotrophic effect in rats uterine at 0.03 ug/day dose; type: functional, tissue-based; settings: Uterus
[34] = target: T1, Estrogen receptor (Rattus norvegicus); assay: Uterotrophic effect in rats uterine at 0.01 ug/day dose; type: functional, tissue-based; settings: Uterus

SMILES: CC/C(=C(\c1ccc(N)cc1)c1ccc(OCCN(C)C)cc1)c1ccccc1
- Uterine weight [1]: 62
- Uterine weight [2]: 56.5
- Uterine weight [3]: 43
- Max uterine weight [4]: 54 mg
- Uterine weight [4]: 54
- Uterine weight [5]: 46 and 70.3
- Uterine weight [6]: 67.2
- Uterine weight [7]: 50.3
- Uterine weight [8]: 44
- Uterine weight [9]: 58.2
- Uterine weight [10]: 57.1
- Effect [11]: 76%
- A50 [12]: 20 nM
- Uterine weight [13]: 54.8
- Uterine weight [14]: 29.6
- Uterine weight [15]: 46

SMILES: CC/C(=C(/c1ccc(O)cc1)c1ccc(F)cc1)c1ccccc1
- Effect [16]: 140%
- Max uterine weight [17]: 97 mg
- KA [18]: 63 nM
- A50 [12]: 670 nM

SMILES: CC/C(=C(/CC)c1ccc(O)cc1)c1ccc(O)cc1 [DIETHYLSTILBESTROL]
- KA [19]: 400 pM

SMILES: CC/C(=C(/c1ccc(O)cc1)c1ccc(NC(C)=O)cc1)c1ccccc1
- Effect [20]: 98%
- Max uterine weight [21]: 65.8 mg
- A50 [12]: 1200 nM

SMILES: CC/C(=C(\c1ccc(F)cc1)c1ccc(OCCN(C)C)cc1)c1ccccc1
- Uterine weight [22]: 85.7
- Effect [23]: 108%
- Uterine weight [24]: 68.9
- Uterine weight [25]: 72.2
- Uterine weight [3]: 73.8
- Uterine weight [5]: 70.4
- Uterine weight [26]: 76.9
- Max uterine weight [7]: 76.4 mg
- Uterine weight [7]: 76.4
- Uterine weight [27]: 74
- Uterine weight [10]: 80.3
- Uterine weight [28]: 71.2
- A50 [12]: 5000 nM

SMILES: CC[C@H](c1ccc(O)cc1)[C@@H](CC)c1ccc(O)cc1
- Uterine weight [29]: 86.8
- Effect [30]: 143%
- Uterine weight [8]: 97.3
- Uterine weight [31]: 94.5
- Max uterine weight [32]: 62.6 mg
- Uterine weight [33]: 62.6
- Uterine weight [34]: 29.3
- Uterine weight [14]: 90.2

SMILES: CC/C(=C(\c1ccc(NC(C)=O)cc1)c1ccc(ON(C)C)cc1)c1ccccc1
- Effect [20]: 60%
- Max uterine weight [21]: 41.8 mg
